# ChEMBL document CHEMBL2150901, “Synthesis and biological activity of tricyclic cycloalkylimidazo-, pyrimido- and diazepinopurinediones” (Eur J Med Chem, 2011)
# Active and inactive are the calls of the source. The rule behind the calls is not given here.
# Key:
# [1] = tested on: Mus musculus; test: Anticonvulsant activity in F1 albino mouse assessed as protection against maximal electroshock-induced seizures at 300 mg/kg, ip after 0.25 hrs; assay type: functional, organism-based; parameters: dose 300 mg/kg
# In short: (§1)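 Male albino F-1 mice (18–25 g), groups of 1–5 (rotorod 2–8). Compound given ip as a suspension in 0.5% methylcellulose at 30, 100 and 300 mg/kg. Seizures by maximal electroshock or subcutaneous pentylenetetrazole; neurotoxicity by rotorod. Read at 0.5 and 4 h, with some at 0.25, 1 and 2 h. Value is the minimum active dose, with protected (or toxic)/tested animals.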
# [2] = tested on: Mus musculus; test: Neurotoxicity in F1 albino mouse assessed as minimal motor impairment at 300 mg/kg, ip after 0.25 hrs by rotorod test; assay type: toxicity, organism-based; parameters: dose 300 mg/kg, route intraperitoneal; conditions: in vivo; in short: as §1
# [3] = biological target: T1, Adenosine receptor A2b (Homo sapiens) (UniProt P29275); test: Displacement of [3H]PSB-603 from human recombinant adenosine A2B receptor expressed in CHO cells at 10 uM; assay type: cell-based
# T1 sequence (whole entry): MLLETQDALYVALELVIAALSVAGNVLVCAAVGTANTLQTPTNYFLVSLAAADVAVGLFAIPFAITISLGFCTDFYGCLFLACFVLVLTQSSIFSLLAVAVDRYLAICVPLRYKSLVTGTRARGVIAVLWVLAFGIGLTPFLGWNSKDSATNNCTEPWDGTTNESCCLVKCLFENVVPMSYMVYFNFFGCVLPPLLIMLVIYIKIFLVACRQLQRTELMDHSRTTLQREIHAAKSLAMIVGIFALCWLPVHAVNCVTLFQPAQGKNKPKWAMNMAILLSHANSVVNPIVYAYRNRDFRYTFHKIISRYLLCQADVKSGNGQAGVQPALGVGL
# In short: (§2)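 CHO cell membranes expressing the human receptor. Radioligands: A1 [3H]CCPA; A2B [3H]ZM241385 or [3H]PSB-603; A3 [3H]PSB-11. […] Potent compounds run at 6–7 concentrations spanning 3 orders of magnitude; Ki ± SEM.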
# [4] = biological target: T2, Adenosine receptor A1 (Rattus norvegicus, UniProt P25099); test: Displacement of [3H]CCPA from adenosine A1 receptor in rat brain cortical membrane; assay type: cell membranes
# T2 sequence (P25099 whole entry): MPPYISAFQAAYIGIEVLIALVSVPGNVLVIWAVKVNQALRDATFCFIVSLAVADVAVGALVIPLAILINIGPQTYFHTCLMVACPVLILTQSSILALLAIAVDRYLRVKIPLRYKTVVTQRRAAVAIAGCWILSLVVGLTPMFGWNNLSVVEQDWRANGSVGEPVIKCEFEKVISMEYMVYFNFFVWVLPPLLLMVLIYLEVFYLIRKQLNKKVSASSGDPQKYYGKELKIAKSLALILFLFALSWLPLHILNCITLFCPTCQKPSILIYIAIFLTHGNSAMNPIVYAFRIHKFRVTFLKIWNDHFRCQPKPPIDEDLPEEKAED
# [5] = biological target: T3, Adenosine receptor A3 (Homo sapiens, UniProt P0DMS8); test: Displacement of [3H]PSB-11 from human recombinant adenosine A3 receptor expressed in CHO cells; assay type: cell-based
# T3 sequence (P0DMS8 whole entry): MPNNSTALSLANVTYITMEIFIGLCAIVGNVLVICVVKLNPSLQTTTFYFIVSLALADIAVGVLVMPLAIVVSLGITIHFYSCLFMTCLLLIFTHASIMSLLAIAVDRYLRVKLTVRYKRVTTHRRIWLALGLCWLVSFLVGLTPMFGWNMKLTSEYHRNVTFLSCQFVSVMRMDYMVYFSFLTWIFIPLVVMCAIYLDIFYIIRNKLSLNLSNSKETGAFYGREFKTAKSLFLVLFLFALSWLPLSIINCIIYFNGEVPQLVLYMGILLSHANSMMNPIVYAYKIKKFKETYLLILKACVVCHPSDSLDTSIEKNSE
# [6] = species on record: Rattus norvegicus; test: Selectivity ratio of Ki for adenosine A1 receptor in rat brain cortical membrane to Ki for adenosine A2A receptor in rat brain striatal membrane; assay type: cell membranes
# In short: (§3)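 Ki ratios from radioligand competition binding. Rat A1 used brain cortical membranes and rat A2A used brain striatal membranes. Human A1 and A2A used membranes of CHO cells expressing the receptors. A1 radioligand [³H]CCPA; A2A radioligand [³H]MSX-2. Potent compounds were tested at 6–7 concentrations spanning 3 orders of magnitude.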
# [7] = tested on: Mus musculus; test: Anticonvulsant activity in F1 albino mouse assessed as protection against subcutaneous pentylenetetrazole-induced seizures at 300 mg/kg, ip after 0.25 hrs; assay type: functional, organism-based; parameters: dose 300 mg/kg; in short: as §1
# [8] = tested on: Mus musculus; test: Neurotoxicity in F1 albino mouse assessed as minimal motor impairment at 300 mg/kg, ip after 0.5 hrs by rotorod test; assay type: toxicity, organism-based; parameters: dose 300 mg/kg, route intraperitoneal; conditions: in vivo; in short: as §1
# [9] = tested on: Mus musculus; test: Neurotoxicity in F1 albino mouse assessed as minimal motor impairment at 300 mg/kg, ip after 4 hrs by rotorod test; assay type: toxicity, organism-based; parameters: dose 300 mg/kg, route intraperitoneal; conditions: in vivo; in short: as §1
# [10] = tested on: Mus musculus; test: Anticonvulsant activity in F1 albino mouse assessed as protection against subcutaneous pentylenetetrazole-induced seizures at 300 mg/kg, ip after 4 hrs; assay type: functional, organism-based; parameters: dose 300 mg/kg; in short: as §1
# [11] = biological target: T4, Adenosine receptor A2b (Homo sapiens, UniProt P29275); test: Displacement of [3H]PSB-603 from human recombinant adenosine A2B receptor expressed in CHO cells; assay type: cell-based; in short: as §2
# T4 sequence (P29275 whole entry): T1 sequence (whole entry)
# [12] = tested on: Mus musculus; test: Anticonvulsant activity in F1 albino mouse assessed as protection against maximal electroshock-induced seizures at 300 mg/kg, ip after 1 hr; assay type: functional, organism-based; parameters: dose 300 mg/kg; in short: as §1
# [13] = biological target: Adenosine receptor A2a (Homo sapiens, UniProt P29274); test: Displacement of [3H]MSX-2 from human recombinant adenosine A2A receptor expressed in CHO cells; assay type: cell-based
# Chain of Adenosine receptor A2a (Homo sapiens, UniProt P29274) (P29274 whole entry): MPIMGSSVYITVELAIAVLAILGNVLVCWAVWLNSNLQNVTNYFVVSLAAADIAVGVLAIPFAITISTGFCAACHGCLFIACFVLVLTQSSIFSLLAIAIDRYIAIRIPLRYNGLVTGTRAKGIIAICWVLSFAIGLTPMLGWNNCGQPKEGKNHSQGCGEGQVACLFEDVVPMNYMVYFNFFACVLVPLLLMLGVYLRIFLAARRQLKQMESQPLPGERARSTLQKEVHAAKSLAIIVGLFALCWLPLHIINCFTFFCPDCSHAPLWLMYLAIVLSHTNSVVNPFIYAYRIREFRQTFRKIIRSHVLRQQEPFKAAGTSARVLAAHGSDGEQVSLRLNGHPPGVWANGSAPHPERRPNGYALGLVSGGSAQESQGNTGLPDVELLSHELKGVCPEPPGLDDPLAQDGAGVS
# [14] = tested on: Mus musculus; test: Anticonvulsant activity in F1 albino mouse assessed as protection against maximal electroshock-induced seizures at 300 mg/kg, ip after 4 hrs; assay type: functional, organism-based; parameters: dose 300 mg/kg; in short: as §1
# [15] = tested on: Mus musculus; test: Anticonvulsant activity in F1 albino mouse assessed as protection against maximal electroshock-induced seizures at 300 mg/kg, ip after 0.5 hrs; assay type: functional, organism-based; parameters: dose 300 mg/kg; in short: as §1
# [16] = biological target: T5, Adenosine receptor A3 (Homo sapiens) (UniProt P0DMS8); test: Displacement of [3H]PSB-11 from human recombinant adenosine A3 receptor expressed in CHO cells at 10 uM; assay type: cell-based; in short: as §2
# T5 sequence (whole entry): T3 sequence (P0DMS8 whole entry)
# [17] = biological target: T6, Adenosine receptor A1 (Homo sapiens, UniProt P30542); test: Displacement of [3H]CCPA from human recombinant adenosine A1 receptor expressed in CHO cells; assay type: cell-based
# T6 sequence (P30542 whole entry): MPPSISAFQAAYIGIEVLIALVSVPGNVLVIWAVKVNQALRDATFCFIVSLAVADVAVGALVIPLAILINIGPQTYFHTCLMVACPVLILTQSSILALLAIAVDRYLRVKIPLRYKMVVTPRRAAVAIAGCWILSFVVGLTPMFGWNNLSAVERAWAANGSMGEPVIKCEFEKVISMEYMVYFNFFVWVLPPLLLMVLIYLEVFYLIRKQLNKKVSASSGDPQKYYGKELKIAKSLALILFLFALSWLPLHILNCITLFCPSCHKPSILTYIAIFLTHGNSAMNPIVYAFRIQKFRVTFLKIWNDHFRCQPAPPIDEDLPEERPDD
# [18] = tested on: Mus musculus; test: Neurotoxicity in F1 albino mouse assessed as minimal motor impairment at 300 mg/kg, ip after 1 hr by rotorod test; assay type: toxicity, organism-based; parameters: dose 300 mg/kg, route intraperitoneal; conditions: in vivo; in short: as §1
# [19] = tested on: Mus musculus; test: Anticonvulsant activity in F1 albino mouse assessed as protection against subcutaneous pentylenetetrazole-induced seizures at 300 mg/kg, ip after 1 hr; assay type: functional, organism-based; parameters: dose 300 mg/kg; in short: as §1
# [20] = biological target: Adenosine receptor A2a (Rattus norvegicus, UniProt P30543); test: Displacement of [3H]MSX-2 from adenosine A2A receptor in rat brain striatal membrane; assay type: cell membranes
# Chain of Adenosine receptor A2a (Rattus norvegicus, UniProt P30543) (P30543 whole entry): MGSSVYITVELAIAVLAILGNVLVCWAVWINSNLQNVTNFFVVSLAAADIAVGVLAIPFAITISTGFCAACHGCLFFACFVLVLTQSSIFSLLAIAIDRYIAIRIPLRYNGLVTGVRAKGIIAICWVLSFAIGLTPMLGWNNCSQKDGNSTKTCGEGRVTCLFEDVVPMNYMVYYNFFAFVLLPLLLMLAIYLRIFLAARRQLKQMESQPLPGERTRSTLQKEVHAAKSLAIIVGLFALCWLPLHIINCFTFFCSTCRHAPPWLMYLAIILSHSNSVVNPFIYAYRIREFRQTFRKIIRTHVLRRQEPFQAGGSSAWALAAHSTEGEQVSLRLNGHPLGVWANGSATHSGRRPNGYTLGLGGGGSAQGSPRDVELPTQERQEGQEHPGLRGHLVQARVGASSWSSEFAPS
# [21] = tested on: Mus musculus; test: Anticonvulsant activity in F1 albino mouse assessed as protection against subcutaneous pentylenetetrazole-induced seizures at 300 mg/kg, ip after 0.5 hrs; assay type: functional, organism-based; parameters: dose 300 mg/kg; in short: as §1
# [22] = biological target: T7, Adenosine receptor A1 (Rattus norvegicus) (UniProt P25099); test: Displacement of [3H]CCPA from adenosine A1 receptor in rat brain cortical membrane at 25 uM; assay type: cell membranes
# T7 sequence (whole entry): T2 sequence (P25099 whole entry)
# [23] = biological target: T8, Adenosine receptor A1 (Homo sapiens) (UniProt P30542); test: Displacement of [3H]CCPA from human recombinant adenosine A1 receptor expressed in CHO cells at 10 uM; assay type: cell-based; in short: as §2
# T8 sequence (whole entry): T6 sequence (P30542 whole entry)
# [24] = tested on: CHO; test: Selectivity ratio of Ki for human recombinant adenosine A2A receptor expressed in CHO cells to Ki for adenosine A2A receptor in rat brain striatal membrane; assay type: cell-based; in short: as §3
# [25] = biological target: T4, Adenosine receptor A2b; test: Displacement of [3H]ZM241385 from human adenosine A2B receptor expressed in CHO cells; assay type: cell-based
# [26] = biological target: T1, Adenosine receptor A2b (Homo sapiens); test: Displacement of [3H]ZM241385 from human adenosine A2B receptor expressed in CHO cells at 10 uM; assay type: cell-based; in short: as §2
SMILES,Activity [1],Activity [2],Ki [4],Ki [5],Ratio Ki [6],Activity [7],Activity [8],Activity [9],Activity [10],Activity [12],Ki [13],Activity [14],Activity [15],inhibition [16],Ki [17],Activity [18],Activity [19],Ki [20],Activity [21],inhibition [22],also measured
Cn1c(=O)c2c(nc3n2CCCN3C2CCC2)n(C)c1=O,inactive,Non-toxic,≥ 10 µM,> 10 µM,> 5,inactive,Non-toxic,Non-toxic,inactive,inactive,0.847 µM,inactive,inactive,5%,10.3 µM,Non-toxic,inactive,1.93 µM,inactive,39%,inhibition [3]: 21%; Ki [11]: > 10 µM
CC(=O)O[C@H]1CC[C@H](N2CCCn3c2nc2c3c(=O)n(C)c(=O)n2C)CC1,inactive,Non-toxic,> 10 µM,> 10 µM,> 2,inactive,Non-toxic,Non-toxic,inactive,inactive,21.9 µM,inactive,inactive,27%,> 10 µM,Non-toxic,inactive,6.2 µM,inactive,5%,inhibition [3]: 0%; inhibition [23]: 5%; Ratio Ki [24]: 3; Ki [11]: > 10 µM
Cn1c(=O)c2c(nc3n2CCN3C2CCC(O)CC2)n(C)c1=O (mixture of isomers),inactive,Non-toxic,> 25 µM,> 10 µM,> 6,inactive,Non-toxic,Non-toxic,inactive,inactive,3.27 µM,inactive,inactive,0%,> 10 µM,Non-toxic,inactive,4.48 µM,inactive,4%,inhibition [23]: 7%; Ki [25]: > 10 µM; inhibition [26]: 24%
